According to ChEMBL document CHEMBL4689842, “EUbOPEN Chemogenomics Library wave 1” (2021):

Tested on: HEK-293T
Test: Multiplex assay against HEK293T;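 for Population Tubulin-Different-Phenotype (%): share of the cells with healthy nuclei that show this phenotype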
Format: toxicity, cell-based
Conditions: human
How it was run: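 Per cents of healthy-nucleus cells form the tubulin, mitochondrial-mass and membrane-permeability phenotype values. Live cells were stained at seeding with Hoechst33342, BioTracker Green Microtubule Cytoskeleton Dye, MitoTracker Red and Annexin V Alexa Fluor 680. After compound addition they were imaged on a CQ1 microscope at 37°C and 5% CO2, and CellPathfinder machine-learning gating split them into Hoechst high-intensity objects or normal cells, normal cells into healthy, pyknosed or fragmented nuclei, and pyknosed cells into mitotic or apoptotic.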

[1] = 12 h, 1 µM, compound concentration 1 uM, replicate 1
[2] = 12 h, 1 µM, compound concentration 1 uM, replicate 2
[3] = 12 h, 10 µM, compound concentration 10 uM, replicate 1
[4] = 12 h, 10 µM, compound concentration 10 uM, replicate 2
[5] = 24 h, 1 µM, compound concentration 1 uM, replicate 1
[6] = 24 h, 1 µM, compound concentration 1 uM, replicate 2
[7] = 24 h, 10 µM, compound concentration 10 uM, replicate 1
[8] = 24 h, 10 µM, compound concentration 10 uM, replicate 2
[9] = 48 h, 1 µM, compound concentration 1 uM, replicate 1
[10] = 48 h, 1 µM, compound concentration 1 uM, replicate 2
[11] = 48 h, 10 µM, compound concentration 10 uM, replicate 1
[12] = 48 h, 10 µM, compound concentration 10 uM, replicate 2

Cc1csc2c(N[C@@H](C)CN3CCN(S(=O)(=O)c4ccc(Cl)c(Cl)c4)CC3)ncnc12
Population Apoptotic (%) [1]: 58%
Population Fragmented Nuclei (%) [1]: 12%
Population Healthy Nuclei (%) [1]: 16%
Population Hoechst High Intensity Objects (%) [1]: 19%
Population Membrane Permeable-Phenotype (%) [1]: 6%
Population Mitochondria Different-Phenotype (%) [1]: 96%
Population Mitotic Cells (%) [1]: 41%
Population Normal (%) [1]: 80%
Population Pyknosed Nuclei (%) [1]: 71%
Population Tubulin-Different-Phenotype (%) [1]: 93%
Total Cell Count [1]: 223
Population Apoptotic (%) [2]: 27%
Population Fragmented Nuclei (%) [2]: 5%
Population Healthy Nuclei (%) [2]: 29%
Population Hoechst High Intensity Objects (%) [2]: 13%
Population Membrane Permeable-Phenotype (%) [2]: 14%
Population Mitochondria Different-Phenotype (%) [2]: 47%
Population Mitotic Cells (%) [2]: 72%
Population Normal (%) [2]: 86%
Population Pyknosed Nuclei (%) [2]: 64%
Population Tubulin-Different-Phenotype (%) [2]: 64%
Total Cell Count [2]: 135
Population Apoptotic (%) [3]: 79%
Population Fragmented Nuclei (%) [3]: 9%
Population Healthy Nuclei (%) [3]: 5%
Population Hoechst High Intensity Objects (%) [3]: 11%
Population Membrane Permeable-Phenotype (%) [3]: 20%
Population Mitochondria Different-Phenotype (%) [3]: 90%
Population Mitotic Cells (%) [3]: 20%
Population Normal (%) [3]: 88%
Population Pyknosed Nuclei (%) [3]: 84%
Population Tubulin-Different-Phenotype (%) [3]: 80%
Total Cell Count [3]: 197
Population Apoptotic (%) [4]: 80%
Population Fragmented Nuclei (%) [4]: 5%
Population Healthy Nuclei (%) [4]: 11%
Population Hoechst High Intensity Objects (%) [4]: 8%
Population Membrane Permeable-Phenotype (%) [4]: 9%
Population Mitotic Cells (%) [4]: 19%
Population Normal (%) [4]: 91%
Population Pyknosed Nuclei (%) [4]: 83%
Population Tubulin-Different-Phenotype (%) [4]: 68%
Total Cell Count [4]: 206
Population Apoptotic (%) [5]: 57%
Population Fragmented Nuclei (%) [5]: 16%
Population Healthy Nuclei (%) [5]: 21%
Population Hoechst High Intensity Objects (%) [5]: 18%
Population Membrane Permeable-Phenotype (%) [5]: 4%
Population Mitochondria Different-Phenotype (%) [5]: 93%
Population Mitotic Cells (%) [5]: 42%
Population Normal (%) [5]: 81%
Population Pyknosed Nuclei (%) [5]: 62%
Population Tubulin-Different-Phenotype (%) [5]: 90%
Total Cell Count [5]: 244
Population Apoptotic (%) [6]: 35%
Population Fragmented Nuclei (%) [6]: 10%
Population Healthy Nuclei (%) [6]: 28%
Population Hoechst High Intensity Objects (%) [6]: 7%
Population Membrane Permeable-Phenotype (%) [6]: 8%
Population Mitochondria Different-Phenotype (%) [6]: 44%
Population Mitotic Cells (%) [6]: 64%
Population Normal (%) [6]: 92%
Population Pyknosed Nuclei (%) [6]: 61%
Population Tubulin-Different-Phenotype (%) [6]: 88%
Total Cell Count [6]: 131
Population Apoptotic (%) [7]: 85%
Population Fragmented Nuclei (%) [7]: 12%
Population Healthy Nuclei (%) [7]: 6%
Population Hoechst High Intensity Objects (%) [7]: 16%
Population Membrane Permeable-Phenotype (%) [7]: 27%
Population Mitochondria Different-Phenotype (%) [7]: 90%
Population Mitotic Cells (%) [7]: 14%
Population Normal (%) [7]: 83%
Population Pyknosed Nuclei (%) [7]: 80%
Population Tubulin-Different-Phenotype (%) [7]: 63%
Total Cell Count [7]: 208
Population Apoptotic (%) [8]: 88%
Population Fragmented Nuclei (%) [8]: 5%
Population Healthy Nuclei (%) [8]: 7%
Population Hoechst High Intensity Objects (%) [8]: 9%
Population Membrane Permeable-Phenotype (%) [8]: 0%
Population Mitochondria Different-Phenotype (%) [8]: 85%
Population Mitotic Cells (%) [8]: 11%
Population Normal (%) [8]: 91%
Population Pyknosed Nuclei (%) [8]: 86%
Population Tubulin-Different-Phenotype (%) [8]: 71%
Total Cell Count [8]: 200
Population Apoptotic (%) [9]: 59%
Population Fragmented Nuclei (%) [9]: 16%
Population Healthy Nuclei (%) [9]: 38%
Population Hoechst High Intensity Objects (%) [9]: 17%
Population Membrane Permeable-Phenotype (%) [9]: 5%
Population Mitochondria Different-Phenotype (%) [9]: 80%
Population Mitotic Cells (%) [9]: 40%
Population Normal (%) [9]: 82%
Population Pyknosed Nuclei (%) [9]: 45%
Population Tubulin-Different-Phenotype (%) [9]: 85%
Total Cell Count [9]: 240
Population Apoptotic (%) [10]: 29%
Population Fragmented Nuclei (%) [10]: 10%
Population Healthy Nuclei (%) [10]: 47%
Population Hoechst High Intensity Objects (%) [10]: 8%
Population Membrane Permeable-Phenotype (%) [10]: 17%
Population Mitochondria Different-Phenotype (%) [10]: 44%
Population Mitotic Cells (%) [10]: 70%
Population Normal (%) [10]: 91%
Population Pyknosed Nuclei (%) [10]: 42%
Population Tubulin-Different-Phenotype (%) [10]: 89%
Total Cell Count [10]: 159
Population Apoptotic (%) [11]: 47%
Population Fragmented Nuclei (%) [11]: 23%
Population Healthy Nuclei (%) [11]: 4%
Population Hoechst High Intensity Objects (%) [11]: 17%
Population Membrane Permeable-Phenotype (%) [11]: 25%
Population Mitochondria Different-Phenotype (%) [11]: 62%
Population Mitotic Cells (%) [11]: 52%
Population Normal (%) [11]: 82%
Population Pyknosed Nuclei (%) [11]: 72%
Population Tubulin-Different-Phenotype (%) [11]: 87%
Total Cell Count [11]: 229
Population Apoptotic (%) [12]: 74%
Population Fragmented Nuclei (%) [12]: 4%
Population Healthy Nuclei (%) [12]: 21%
Population Hoechst High Intensity Objects (%) [12]: 13%
Population Membrane Permeable-Phenotype (%) [12]: 8%
Population Mitochondria Different-Phenotype (%) [12]: 78%
Population Mitotic Cells (%) [12]: 25%
Population Normal (%) [12]: 86%
Population Pyknosed Nuclei (%) [12]: 73%
Population Tubulin-Different-Phenotype (%) [12]: 67%
Total Cell Count [12]: 199
